Laboratory results from ChEMBL document CHEMBL5303300, “EUbOPEN Chemogenomics Library - Multiplex” (2023).
Values joined by “and” are separate entries in the source; they are usually repeats but may differ in a detail not shown here. Equal entries are not always repeated.

Assays:
HEK-293T = assay: Multiplex assay against HEK293T; format: toxicity, cell-based; conditions: human, number of replicates 2
How it was run: (§1)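 Live cells were stained at seeding with Hoechst33342, BioTracker Green Microtubule Cytoskeleton Dye, MitoTracker Red and Annexin V Alexa Fluor 680, then imaged on a CQ1 microscope at 37°C and 5% CO2 after compound addition. CellPathfinder machine-learning gating split cells into Hoechst high-intensity objects or normal cells. Normal cells were split into healthy, pyknosed or fragmented nuclei, and pyknosed cells into mitotic or apoptotic. Tubulin, mitochondrial-mass and membrane-permeability phenotypes are per cents of healthy-nucleus cells.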

U2OS = assay: Multiplex assay against U2OS; format: toxicity, cell-based; conditions: human, number of replicates 2; how it was run: as §1
[1] = 24 h, 1 µM, compound concentration 1 uM
[2] = 24 h, 10 µM, compound concentration 10 uM
[3] = 48 h, 1 µM, compound concentration 1 uM
[4] = 48 h, 10 µM, compound concentration 10 uM
[5] = 12 h, 1 µM, compound concentration 1 uM
[6] = 12 h, 10 µM, compound concentration 10 uM

CCCN(CCc1cccs1)[C@H]1CCc2c(O)cccc2C1 [ROTIGOTINE]
Population Tubulin-Different-Phenotype (%) (HEK-293T; [1]): 30% and 32%
Total Cell Count (HEK-293T; [1]): 1198 and 930
Population Apoptotic (%) (HEK-293T; [2]): 25% and 32%
Population Fragmented Nuclei (%) (HEK-293T; [2]): 5% and 7%
Population Healthy Nuclei (%) (HEK-293T; [2]): 89% and 86%
Population Hoechst High Intensity Objects (%) (HEK-293T; [2]): 8% and 9%
Population Membrane Permeable-Phenotype (%) (HEK-293T; [2]): 2% and 4%
Population Mitochondria Different-Phenotype (%) (HEK-293T; [2]): 9% and 5%
Population Mitotic Cells (%) (HEK-293T; [2]): 74% and 67%
Population Normal (%) (HEK-293T; [2]): 91% and 90%
Population Pyknosed Nuclei (%) (HEK-293T; [2]): 5%
Population Tubulin-Different-Phenotype (%) (HEK-293T; [2]): 50% and 47%
Total Cell Count (HEK-293T; [2]): 859 and 863
Population Apoptotic (%) (HEK-293T; [3]): 5% and 13%
Population Fragmented Nuclei (%) (HEK-293T; [3]): 18% and 11%
Population Healthy Nuclei (%) (HEK-293T; [3]): 79% and 85%
Population Hoechst High Intensity Objects (%) (HEK-293T; [3]): 9% and 10%
Population Membrane Permeable-Phenotype (%) (HEK-293T; [3]): 5% and 3%
Population Mitochondria Different-Phenotype (%) (HEK-293T; [3]): 0%
Population Mitotic Cells (%) (HEK-293T; [3]): 94% and 86%
Population Normal (%) (HEK-293T; [3]): 90% and 89%
Population Pyknosed Nuclei (%) (HEK-293T; [3]): 2%
Population Tubulin-Different-Phenotype (%) (HEK-293T; [3]): 11% and 17%
Total Cell Count (HEK-293T; [3]): 3231 and 2107
Population Fragmented Nuclei (%) (HEK-293T; [4]): 22% and 16%
Population Healthy Nuclei (%) (HEK-293T; [4]): 76% and 81%
Population Hoechst High Intensity Objects (%) (HEK-293T; [4]): 9% and 8%
Population Membrane Permeable-Phenotype (%) (HEK-293T; [4]): 7% and 6%
Population Mitochondria Different-Phenotype (%) (HEK-293T; [4]): 0% and 1%
Population Mitotic Cells (%) (HEK-293T; [4]): 83% and 95%
Population Normal (%) (HEK-293T; [4]): 90% and 91%
Population Pyknosed Nuclei (%) (HEK-293T; [4]): 1% and 2%
Population Tubulin-Different-Phenotype (%) (HEK-293T; [4]): 22% and 24%
Total Cell Count (HEK-293T; [4]): 2378 and 2001
Population Apoptotic (%) (U2OS; [5]): 46% and 66%
Population Fragmented Nuclei (%) (U2OS; [5]): 6% and 13%
Population Healthy Nuclei (%) (U2OS; [5]): 84% and 76%
Population Hoechst High Intensity Objects (%) (U2OS; [5]): 0%
Population Mitochondria Different-Phenotype (%) (U2OS; [5]): 0%
Population Mitotic Cells (%) (U2OS; [5]): 53% and 33%
Population Normal (%) (U2OS; [5]): 100%
Population Pyknosed Nuclei (%) (U2OS; [5]): 9% and 10%
Population Tubulin-Different-Phenotype (%) (U2OS; [5]): 86% and 34%
Total Cell Count (U2OS; [5]): 30
Population Apoptotic (%) (U2OS; [6]): 62% and 50%
Population Healthy Nuclei (%) (U2OS; [6]): 84% and 60%
Population Hoechst High Intensity Objects (%) (U2OS; [6]): 0%
Population Membrane Permeable-Phenotype (%) (U2OS; [6]): 4% and 13%
Population Mitochondria Different-Phenotype (%) (U2OS; [6]): 1% and 0%
Population Mitotic Cells (%) (U2OS; [6]): 37% and 50%
Population Normal (%) (U2OS; [6]): 100%
Population Pyknosed Nuclei (%) (U2OS; [6]): 11% and 15%
Population Apoptotic (%) (U2OS; [1]): 57% and 80%
Population Fragmented Nuclei (%) (U2OS; [1]): 1% and 6%
Population Healthy Nuclei (%) (U2OS; [1]): 89% and 82%
Population Hoechst High Intensity Objects (%) (U2OS; [1]): 0%
Population Membrane Permeable-Phenotype (%) (U2OS; [1]): 2%
Population Mitochondria Different-Phenotype (%) (U2OS; [1]): 0%
Population Mitotic Cells (%) (U2OS; [1]): 42% and 20%
Population Normal (%) (U2OS; [1]): 100%
Population Pyknosed Nuclei (%) (U2OS; [1]): 8% and 10%
Population Tubulin-Different-Phenotype (%) (U2OS; [1]): 88% and 39%
Population Apoptotic (%) (U2OS; [2]): 48% and 66%
Population Healthy Nuclei (%) (U2OS; [2]): 83% and 75%
Population Hoechst High Intensity Objects (%) (U2OS; [2]): 0%
Population Membrane Permeable-Phenotype (%) (U2OS; [2]): 0% and 9%
Population Mitochondria Different-Phenotype (%) (U2OS; [2]): 1% and 2%
Population Mitotic Cells (%) (U2OS; [2]): 51% and 33%
Population Normal (%) (U2OS; [2]): 100%
Population Pyknosed Nuclei (%) (U2OS; [2]): 13% and 10%
Population Tubulin-Different-Phenotype (%) (U2OS; [2]): 62% and 46%
Population Apoptotic (%) (U2OS; [3]): 35% and 83%
Population Healthy Nuclei (%) (U2OS; [3]): 90% and 76%
Population Hoechst High Intensity Objects (%) (U2OS; [3]): 0% and 1%
Population Membrane Permeable-Phenotype (%) (U2OS; [3]): 1% and 6%
Population Mitochondria Different-Phenotype (%) (U2OS; [3]): 0% and 4%
Population Normal (%) (U2OS; [3]): 99% and 98%
Population Pyknosed Nuclei (%) (U2OS; [3]): 6% and 9%
Population Tubulin-Different-Phenotype (%) (U2OS; [3]): 93% and 35%
Population Apoptotic (%) (U2OS; [4]): 66% and 57%
Population Fragmented Nuclei (%) (U2OS; [4]): 8% and 2%
Population Healthy Nuclei (%) (U2OS; [4]): 75% and 90%
Population Hoechst High Intensity Objects (%) (U2OS; [4]): 0%
Population Membrane Permeable-Phenotype (%) (U2OS; [4]): 6% and 1%
Population Mitochondria Different-Phenotype (%) (U2OS; [4]): 3% and 0%
Population Mitotic Cells (%) (U2OS; [4]): 33% and 42%
Population Normal (%) (U2OS; [4]): 100% and 99%
Population Pyknosed Nuclei (%) (U2OS; [4]): 15% and 6%
Population Tubulin-Different-Phenotype (%) (U2OS; [4]): 62% and 78%
